From ChEMBL document CHEMBL1140956, “Syntheses of 4-(indole-3-yl)quinazolines: a new class of epidermal growth factor receptor tyrosine kinase inhibitors” (Eur J Med Chem, 2008)

Assays:
[1] = molecular target: Epidermal growth factor receptor (Homo sapiens, UniProt P00533); experiment: Inhibition of human EGFR tyrosine kinase activity
NCI-H322M = experiment: Growth inhibition of human NCI-H322M cells after 72 hrs by SRB assay; assay type: functional; settings: 48 h, in the assay text read “48 hrs” for “72 hrs”
How it was run: (§1)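 NCI 60-cell-line screen. Cells were grown in RPMI 1640 with 5% fetal bovine serum, plated at 5000–40 000 cells/well by doubling time, and held 24 h at 37 °C, 5% CO2. Time-zero plates were TCA-fixed when the DMSO-solubilized drug was added at five concentrations (10-fold or ½-log dilutions). After 48 h, cells were fixed with cold TCA and stained with 0.4% SRB in 1% acetic acid. Bound dye was dissolved in 10 mM trizma base and read at 515 nm. Percentage growth was calculated relative to time-zero and control.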

SK-OV-3 = experiment: Growth inhibition of human SKOV3 cells after 72 hrs by SRB assay; assay type: functional; settings: SK-OV-3, 48 h, in the assay text read “48 hrs” for “72 hrs”; how it was run: as §1
EKVX = experiment: Growth inhibition of human EKVX cells after 72 hrs by SRB assay; assay type: functional; settings: 48 h, in the assay text read “48 hrs” for “72 hrs”; how it was run: as §1
ACHN = experiment: Growth inhibition of human ACHN cells after 72 hrs by SRB assay; assay type: functional; settings: 48 h, in the assay text read “48 hrs” for “72 hrs”; how it was run: as §1
IGROV-1 = experiment: Growth inhibition of human IGROV1 cells after 72 hrs by SRB assay; assay type: functional; settings: IGROV-1, 48 h, in the assay text read “48 hrs” for “72 hrs”; how it was run: as §1
HOP-92 = experiment: Growth inhibition of human HOP92 cells after 72 hrs by SRB assay; assay type: functional; settings: HOP-92, 48 h, in the assay text read “48 hrs” for “72 hrs”; how it was run: as §1
PC-3 = experiment: Growth inhibition of human PC3 cells after 72 hrs by SRB assay; assay type: functional; settings: PC-3, 48 h, in the assay text read “48 hrs” for “72 hrs”; how it was run: as §1
HT-29 = experiment: Growth inhibition of human HT29 cells after 72 hrs by SRB assay; assay type: functional; settings: HT-29, 48 h, in the assay text read “48 hrs” for “72 hrs”; how it was run: as §1
SNB-75 = experiment: Growth inhibition of human SNB75 cells after 72 hrs by SRB assay; assay type: functional; settings: SNB-75, 48 h, in the assay text read “48 hrs” for “72 hrs”; how it was run: as §1
TK-10 = experiment: Growth inhibition of human TK10 cells after 72 hrs by SRB assay; assay type: functional; settings: TK-10, 48 h, in the assay text read “48 hrs” for “72 hrs”; how it was run: as §1
[2] = molecular target: Receptor tyrosine-protein kinase erbB-2 (Homo sapiens) (UniProt P04626); experiment: Inhibition of human HER2 tyrosine kinase activity at 100 nM
Sequence of Receptor tyrosine-protein kinase erbB-2 (Homo sapiens) (P04626 whole entry): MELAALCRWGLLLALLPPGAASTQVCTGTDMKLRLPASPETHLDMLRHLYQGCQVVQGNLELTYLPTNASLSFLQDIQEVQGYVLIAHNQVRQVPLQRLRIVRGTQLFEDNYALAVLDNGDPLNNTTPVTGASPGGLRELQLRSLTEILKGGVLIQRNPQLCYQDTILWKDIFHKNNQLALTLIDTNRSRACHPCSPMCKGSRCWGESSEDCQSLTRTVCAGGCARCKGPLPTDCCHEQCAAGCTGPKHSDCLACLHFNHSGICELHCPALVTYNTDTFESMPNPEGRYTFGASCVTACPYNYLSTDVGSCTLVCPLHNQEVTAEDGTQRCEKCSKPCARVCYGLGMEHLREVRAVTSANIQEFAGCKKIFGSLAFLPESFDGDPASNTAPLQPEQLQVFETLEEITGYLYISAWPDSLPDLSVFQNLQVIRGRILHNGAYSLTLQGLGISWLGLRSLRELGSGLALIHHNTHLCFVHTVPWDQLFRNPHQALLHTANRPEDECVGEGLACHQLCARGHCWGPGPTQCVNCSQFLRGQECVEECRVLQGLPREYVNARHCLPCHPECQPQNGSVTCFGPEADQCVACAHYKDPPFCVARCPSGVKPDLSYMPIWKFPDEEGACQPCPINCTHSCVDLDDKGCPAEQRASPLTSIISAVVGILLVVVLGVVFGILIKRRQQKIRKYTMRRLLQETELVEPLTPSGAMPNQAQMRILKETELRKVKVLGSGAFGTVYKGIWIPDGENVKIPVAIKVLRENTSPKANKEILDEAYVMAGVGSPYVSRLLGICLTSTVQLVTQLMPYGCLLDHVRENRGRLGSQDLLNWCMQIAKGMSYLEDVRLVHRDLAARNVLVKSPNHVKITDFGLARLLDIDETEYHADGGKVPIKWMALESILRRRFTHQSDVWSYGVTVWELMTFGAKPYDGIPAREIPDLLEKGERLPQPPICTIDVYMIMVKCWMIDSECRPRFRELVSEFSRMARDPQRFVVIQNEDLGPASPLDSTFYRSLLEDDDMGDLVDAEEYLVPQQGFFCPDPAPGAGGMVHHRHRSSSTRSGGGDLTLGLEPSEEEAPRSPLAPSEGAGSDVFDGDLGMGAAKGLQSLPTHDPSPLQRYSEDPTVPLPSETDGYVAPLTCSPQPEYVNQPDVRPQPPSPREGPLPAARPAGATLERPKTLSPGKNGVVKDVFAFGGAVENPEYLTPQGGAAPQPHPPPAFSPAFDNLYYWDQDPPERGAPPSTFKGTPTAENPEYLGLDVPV

A498 = experiment: Growth inhibition of human A498 cells after 72 hrs by SRB assay; assay type: functional; settings: A498, 48 h, in the assay text read “48 hrs” for “72 hrs”; how it was run: as §1

Sequence of Epidermal growth factor receptor (P00533 whole entry): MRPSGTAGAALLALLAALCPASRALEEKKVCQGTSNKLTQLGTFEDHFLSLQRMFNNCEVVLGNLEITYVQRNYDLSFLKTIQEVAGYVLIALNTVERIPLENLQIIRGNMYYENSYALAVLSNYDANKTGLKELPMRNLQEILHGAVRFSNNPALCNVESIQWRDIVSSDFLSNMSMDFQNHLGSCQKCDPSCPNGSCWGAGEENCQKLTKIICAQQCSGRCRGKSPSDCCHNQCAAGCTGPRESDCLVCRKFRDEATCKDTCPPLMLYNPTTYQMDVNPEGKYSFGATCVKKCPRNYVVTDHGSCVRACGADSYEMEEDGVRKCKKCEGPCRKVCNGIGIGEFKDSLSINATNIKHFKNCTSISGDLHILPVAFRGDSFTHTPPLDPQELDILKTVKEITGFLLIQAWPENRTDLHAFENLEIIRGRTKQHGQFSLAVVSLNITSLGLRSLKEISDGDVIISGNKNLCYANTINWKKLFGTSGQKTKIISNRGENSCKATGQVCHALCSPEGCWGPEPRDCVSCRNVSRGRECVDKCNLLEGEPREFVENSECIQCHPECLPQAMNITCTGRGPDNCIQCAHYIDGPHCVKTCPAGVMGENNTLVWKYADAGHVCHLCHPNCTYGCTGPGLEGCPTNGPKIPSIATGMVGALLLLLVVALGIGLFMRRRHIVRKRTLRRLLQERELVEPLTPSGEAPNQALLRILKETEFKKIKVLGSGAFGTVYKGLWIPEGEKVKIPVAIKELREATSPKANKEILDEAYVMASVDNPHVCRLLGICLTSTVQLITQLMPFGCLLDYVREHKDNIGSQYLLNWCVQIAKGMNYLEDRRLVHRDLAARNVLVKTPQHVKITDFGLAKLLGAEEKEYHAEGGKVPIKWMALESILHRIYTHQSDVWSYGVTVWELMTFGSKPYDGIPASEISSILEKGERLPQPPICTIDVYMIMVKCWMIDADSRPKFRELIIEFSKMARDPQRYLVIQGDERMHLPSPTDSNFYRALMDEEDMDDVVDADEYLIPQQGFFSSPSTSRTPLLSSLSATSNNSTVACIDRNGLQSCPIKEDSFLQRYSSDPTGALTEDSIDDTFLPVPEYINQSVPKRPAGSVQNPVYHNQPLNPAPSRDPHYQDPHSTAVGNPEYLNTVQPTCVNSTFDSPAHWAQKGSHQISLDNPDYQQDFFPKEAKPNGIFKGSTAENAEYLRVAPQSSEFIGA

Compound	IC50 [1]	GI50 (NCI-H322M)	GI50 (SK-OV-3)	GI50 (EKVX)	GI50 (ACHN)	GI50 (IGROV-1)	GI50 (HOP-92)	GI50 (PC-3)	GI50 (HT-29)	GI50 (SNB-75)	GI50 (TK-10)	inhibition [2]	GI50 (A498)
COc1cc2ncnc(-c3c[nH]c4ccc(Br)cc34)c2cc1OC	131 nM												
COc1cc2ncnc(-c3c[nH]c4cc(F)c(Cl)cc34)c2cc1OCCCN1CCOCC1	333 nM	38 nM	592 nM	89.7 nM	215 nM	108 nM	504 nM	490 nM	3700 nM	49.3 nM	97.6 nM	19%	2900 nM
COc1cc2ncnc(-c3c[nH]c4cc(F)c(C)cc34)c2cc1OC	533 nM												

Continued, in another order:

IC50 [1]	Compound	GI50 (NCI-H322M)	GI50 (SK-OV-3)	GI50 (EKVX)	GI50 (ACHN)	GI50 (IGROV-1)	GI50 (HOP-92)	GI50 (PC-3)	GI50 (HT-29)	GI50 (SNB-75)	GI50 (TK-10)	inhibition [2]	GI50 (A498)
209 nM	COc1cc2ncnc(-c3c[nH]c4cc(F)c(Cl)cc34)c2cc1OC	255 nM	711 nM	410 nM	222 nM	424 nM	1750 nM	766 nM	848 nM	204 nM	325 nM	3%	492 nM
472 nM	COCCOc1cc2ncnc(-c3c[nH]c4cc(F)c(Cl)cc34)c2cc1OCCOC												
